The text below walks through data of ChEMBL document CHEMBL1122302, “2-Benzazepines. 2. Thiazolo[5,4-d][2]benzazepines” (J Med Chem, 1983).

The target of experiment [1] is GABA-A receptor; anion channel. Nature of the experiment: In vitro displacement of [3H]diazepam from GABA-A benzodiazepine receptor. Type of experiment: protein-complex assay. For orientation: Displacement assays read how much labelled ligand stays bound in the presence of the test substance.
A short description of experiment [2]: Prevention of metrazole induced convulsions in the antimetrazole test. Type of experiment: functional. As to conditions: Mus musculus. In outline:
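Test compound given as a suspension in 5% acacia to three male CF-1 animals per dose level; metrazole 70 mg/kg iv 1 h later.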

What is called IC50 is the point on the concentration scale where inhibition reaches its midpoint. The ED50 is the dose that gives a 50% effect, or the effect in half of the subjects. High values mean a need for a large dose, low ones an effect at a small dose.

In experiment [1], `Nc1nc2c(s1)CN=C(c1ccccc1Cl)c1cc(Cl)ccc1-2` gave an IC50 of 1.6 nM. In experiment [2], this compound showed a median effective dose (ED50) of 9.3 mg/kg.

Consider `Nc1nc2c(s1)CN=C(c1ccccc1F)c1cc(Cl)ccc1-2`, for which the IC50 in experiment [1] is 2.8 nM. Further, the ED50 in experiment [2] amounted to 7.7 mg/kg.

For `Cc1nc2c(s1)CN=C(c1ccccc1)c1cc(Cl)ccc1-2`, the concentration for half-maximal inhibition (IC50) in experiment [1] stood at 32 nM. Further, the 50% effect level in experiment [2] (ED50) was put at a dose of 63 mg/kg.

The compound `Cc1nc2c(s1)CN=C(c1ccccc1F)c1cc(Cl)ccc1-2` had an IC50 in experiment [1] of 7.8 nM. The compound further gave an ED50 in experiment [2] of 30 mg/kg.

The compound `Cc1nc2c(s1)CN=C(c1ccccc1Cl)c1cc(Cl)ccc1-2` returned an IC50 in experiment [1] of 4.1 nM. This compound also had an ED50 in experiment [2] of 50 mg/kg.

Compound `Nc1nc2c(s1)CN=C(c1ccccc1)c1cc(Cl)ccc1-2` displayed an IC50 in experiment [1] of 10.5 nM. Besides, the median effective dose (ED50) in experiment [2] stood at 7.4 mg/kg.

As to `CN1C(=O)CN=C(c2ccccc2)c2cc(Cl)ccc21` [DIAZEPAM], the 50% effect level in experiment [2] (ED50) was put at a dose of 1 mg/kg.
